From ChEMBL document CHEMBL4130355, “Development of a series of novel 4-anlinoquinazoline derivatives possessing quinazoline skeleton: Design, synthesis, EGFR kinase inhibitory efficacy, and evaluation of anticancer activities in vitro” (Eur J Med Chem, 2017)
Calls of active or inactive are those of the source. The calls are words filed in the database; no cut-off is given here.

What was measured:
HepG2 [1] = test: Induction of apoptosis in human HepG2 cells assessed as chromatin condensation at 2.5 to 20 uM after 48 hrs by Hoechst 33342/propidium iodide double staining based laser scanning confocal microscopy; assay type: functional, cell-based
Summary of the method: (§1)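 HepG2 plated at 5.0 × 10^4 cells/well in DMEM with 10% FBS, 24 h at 37 °C, then treated 48 h (2.5–20 µM). After two ice-cold PBS washes, cells were stained with Hoechst 33342/PI mixed 1:1 for 30 min at 37 °C in the dark, washed three times, and imaged by laser scanning confocal microscopy at 200×.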

HepG2 [2] = test: Cytotoxicity against human HepG2 cells at 10 uM after 48 hrs by LDH release assay (reference value: 100%); assay type: functional
Summary of the method: (§2)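 LDH release. HepG2 cells at 1.0 × 10^5/well were incubated 24 h at 37 °C, then treated at 2.5–40 µM for 48 h. Cells lysed with 2% lysate for 1 h gave the full-release (100%) reference; medium-only cells were the low control. LDH in the supernatant was measured per kit. Triplicates, three independent repeats.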

HepG2 [3] = test: Antiproliferative activity against human HepG2 cells at 100 uM after 48 hrs by MTT assay realtive to control; assay type: functional
Summary of the method: (§3)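 MTT assay in triplicate wells. Cells (2 × 10^3/well) were attached 24 h, then treated at 0.1, 1, 10, 50 or 100 µM for 24, 48 or 72 h. MTT added for 4 h, SDS solubilisation, absorbance at 570/650 nm. Inhibition = 1 − (OD treated − blank)/(OD control − blank). Reported as mean ± SD of three independent experiments.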

MCF7 = test: Antiproliferative activity against human MCF7 cells after 72 hrs by MTT assay; assay type: functional, cell-based; details: MCF7, 72 h
HepG2 [4] = test: Induction of mitochondrial membrane potential loss in human HepG2 cells assessed as mitochondrial membrane potential levels at 5 uM after 48 hrs by rhodamine-123 dye based FACS analysis (reference value: 90.4%); assay type: functional
HepG2 [5] = test: Induction of apoptosis in human HepG2 cells assessed as nuclear fragmentation at 2.5 to 20 uM after 48 hrs by Hoechst 33342/propidium iodide double staining based laser scanning confocal microscopy; assay type: functional, cell-based; summary of the method: as §1
A549 [6] = test: Antiproliferative activity against human A549 cells at 100 uM after 48 hrs by MTT assay relative to control; assay type: functional; summary of the method: as §3
HepG2 [7] = test: Induction of mitochondrial membrane potential loss in human HepG2 cells assessed as mitochondrial membrane potential levels at 20 uM after 48 hrs by rhodamine-123 dye based FACS analysis (reference value: 90.4%); assay type: functional
HepG2 [8] = test: Cytotoxicity against human HepG2 cells at 20 uM after 48 hrs by LDH release assay (reference value: 100%); assay type: functional; summary of the method: as §2
HepG2 [9] = test: Cell cycle arrest in human HepG2 assessed as accumulation at G0/G1 phase at 10 uM after 48 hrs by propidium iodide-staining based flow cytometry (reference value: 69.40%); assay type: functional
Summary of the method: (§4)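 HepG2 cells at 5.0 × 10^5/well were grown 24 h, then treated at 0, 2.5, 5.0 or 10.0 µM for 48 h alongside medium-only wells. Cells fixed in 70% ice-cold ethanol for ≥24 h, treated with RNase A at 37 °C for 30 min, then stained with propidium iodide for 30 min at 4 °C in the dark. DNA content read by flow cytometry. Average of at least three experiments.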

HepG2 [10] = test: Induction of apoptosis in human HepG2 cells assessed as budded nuclei formation at 2.5 to 20 uM after 48 hrs by Hoechst 33342/propidium iodide double staining based laser scanning confocal microscopy; assay type: functional, cell-based; summary of the method: as §1
[11] = biological target: T1, Epidermal growth factor receptor (Homo sapiens, UniProt P00533); details: HEK293, at 1 pM
T1 sequence (P00533 whole entry): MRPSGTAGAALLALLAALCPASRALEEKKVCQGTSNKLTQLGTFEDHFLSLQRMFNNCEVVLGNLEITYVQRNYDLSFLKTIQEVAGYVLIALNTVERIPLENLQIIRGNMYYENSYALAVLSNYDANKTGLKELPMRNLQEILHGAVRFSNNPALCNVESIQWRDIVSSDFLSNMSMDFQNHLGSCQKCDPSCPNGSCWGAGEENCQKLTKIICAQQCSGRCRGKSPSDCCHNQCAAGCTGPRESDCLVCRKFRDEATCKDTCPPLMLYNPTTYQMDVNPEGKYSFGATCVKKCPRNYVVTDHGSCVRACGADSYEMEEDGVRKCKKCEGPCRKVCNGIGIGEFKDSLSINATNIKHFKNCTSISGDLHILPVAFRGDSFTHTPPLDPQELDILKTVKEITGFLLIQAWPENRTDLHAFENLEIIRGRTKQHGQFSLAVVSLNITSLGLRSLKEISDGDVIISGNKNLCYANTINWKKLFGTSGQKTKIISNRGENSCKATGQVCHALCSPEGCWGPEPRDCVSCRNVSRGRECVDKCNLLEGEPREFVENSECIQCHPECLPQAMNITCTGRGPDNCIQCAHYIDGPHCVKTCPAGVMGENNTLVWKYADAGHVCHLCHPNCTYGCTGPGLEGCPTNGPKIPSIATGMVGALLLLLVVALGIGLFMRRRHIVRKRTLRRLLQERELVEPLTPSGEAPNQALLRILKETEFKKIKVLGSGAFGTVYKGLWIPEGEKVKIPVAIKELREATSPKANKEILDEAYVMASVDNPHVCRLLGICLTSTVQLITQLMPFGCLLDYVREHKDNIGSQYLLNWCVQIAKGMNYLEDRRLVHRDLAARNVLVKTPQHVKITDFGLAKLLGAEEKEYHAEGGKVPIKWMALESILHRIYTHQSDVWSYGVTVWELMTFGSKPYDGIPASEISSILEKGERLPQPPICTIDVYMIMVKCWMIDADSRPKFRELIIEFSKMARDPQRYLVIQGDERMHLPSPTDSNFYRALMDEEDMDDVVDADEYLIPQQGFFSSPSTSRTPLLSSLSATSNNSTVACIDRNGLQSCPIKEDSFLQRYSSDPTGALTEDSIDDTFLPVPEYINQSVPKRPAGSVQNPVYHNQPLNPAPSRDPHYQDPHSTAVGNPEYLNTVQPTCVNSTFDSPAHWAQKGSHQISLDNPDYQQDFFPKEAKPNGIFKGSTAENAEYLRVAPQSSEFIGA

HepG2 [12] = test: Cell cycle arrest in human HepG2 assessed as accumulation at G0/G1 phase at 5 uM after 48 hrs by propidium iodide-staining based flow cytometry (reference value: 69.40%); assay type: functional; summary of the method: as §4
HepG2 [13] = test: Antiproliferative activity against human HepG2 cells at 1 uM after 48 hrs by MTT assay realtive to control; assay type: functional; summary of the method: as §3
A549 [14] = test: Antiproliferative activity against human A549 cells at 10 uM after 24 hrs by MTT assay relative to control; assay type: functional; summary of the method: as §3
HepG2 [15] = test: Induction of apoptosis in human HepG2 cells assessed as intracellular free Ca2+ levels at 5 uM after 48 hrs by FL1 channel/FACS analysis (reference value: 14.2%); assay type: functional
Summary of the method: (§5)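 HepG2 seeded at 5.0 × 10^5 cells/mL, 24 h at 37 °C in 5% CO2, then treated 48 h (2.5–20 µM). Harvested cells were washed in ice-cold PBS and loaded with 4 µM Fluo-3/AM for 30 min. After trypsinizing, they were washed twice and resuspended in HEPES, and fluorescence was measured in the FL-1 channel by flow cytometry. Values are averages of at least three independent experiments.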

HepG2 [16] = test: Induction of apoptosis in human HepG2 cells assessed as intracellular free Ca2+ levels at 20 uM after 48 hrs by FL1 channel/FACS analysis (reference value: 14.2%); assay type: functional; summary of the method: as §5
A549 [17] = test: Antiproliferative activity against human A549 cells at 100 uM after 24 hrs by MTT assay relative to control; assay type: functional; summary of the method: as §3
HepG2 [18] = test: Cell cycle arrest in human HepG2 assessed as accumulation at G2/M phase at 5 uM after 48 hrs by propidium iodide-staining based flow cytometry (reference value: 9.13%); assay type: functional; summary of the method: as §4
HepG2 [19] = test: Induction of apoptosis in human HepG2 cells assessed as early apoptotic cells at 10 uM after 48 hrs by Annexin V-FITC/propidium iodide double staining-based flow cytometry (reference value: 8.7%); assay type: functional
HepG2 [20] = test: Antiproliferative activity against human HepG2 cells at 100 uM after 72 hrs by MTT assay realtive to control; assay type: functional; summary of the method: as §3
[21] = biological target: T1, Epidermal growth factor receptor; details: HEK293, at 10 µM
HepG2 [22] = test: Antiproliferative activity against human HepG2 cells at 0.1 uM after 48 hrs by MTT assay realtive to control; assay type: functional; summary of the method: as §3
SH-SY5Y = test: Antiproliferative activity against human SH-SY5Y cells after 72 hrs by MTT assay; assay type: functional, cell-based
HepG2 [23] = test: Induction of apoptosis in human HepG2 cells assessed as viable cells at 10 uM after 48 hrs by Annexin V-FITC/propidium iodide double staining-based flow cytometry (reference value: 86.4%); assay type: functional; details: HepG2, 48 h, read-out: Activity
HepG2 [24] = test: Antiproliferative activity against human HepG2 cells after 48 hrs by MTT assay; assay type: functional, cell-based; details: HepG2, 48 h
Summary of the method: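 MTT read-out. Cells seeded at 2 × 10^3/well, attached 24 h at 37 °C in 5% CO2, then exposed to 0.1–100 µM for 24, 48 or 72 h. MTT for 4 h, formazan dissolved in 10% SDS/NH4Cl for 10 h, absorbance at 570 nm corrected at 650 nm. % inhibition computed against untreated and blank wells. IC50 is the mean of at least three independent experiments.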

HepG2 [25] = test: Induction of apoptosis in human HepG2 cells after 48 hrs by AnnexinV-FITC/propidium iodide double staining-based flow cytometry; assay type: functional, cell-based
A549 [26] = test: Antiproliferative activity against human A549 cells at 0.1 uM after 72 hrs by MTT assay relative to control; assay type: functional; summary of the method: as §3

**Q.** Which results are given for `COc1cc2c(Nc3ccc(C#N)cc3)ncnc2cc1OCCCN1CCC(c2ccccc2)CC1`?
**A.** Activity (HepG2 [1]): Active; Activity (HepG2 [2]): 69.27%; Activity (HepG2 [3]): 102%; IC50 (MCF7): 9.8 µM; Activity (HepG2 [4]): 87%; Activity (HepG2 [5]): Active; Activity (A549 [6]): 91.4%; Activity (HepG2 [7]): 55.9%; Activity (HepG2 [8]): 52.94%; Activity (HepG2 [9]): 60.72%; Activity (HepG2 [10]): Active; inhibition [11]: 16%; Activity (HepG2 [12]): 65.53%; Activity (HepG2 [13]): 8.6%; Activity (A549 [14]): 24.7%; Activity (HepG2 [15]): 43.2%; Activity (HepG2 [16]): 52.7%; Activity (A549 [17]): 91.8%; Activity (HepG2 [18]): 9.37%; Activity (HepG2 [19]): 98.6%; Activity (HepG2 [20]): 101%; inhibition [21]: 99.1%; Activity (HepG2 [22]): 5.7%; IC50 (SH-SY5Y): 7.77 µM; viability at 10 µM (HepG2 [23]): 1.3%; IC50 (HepG2 [24]): 9.56 µM; Activity (HepG2 [25]): Dose-dependent effect; Activity (A549 [26]): 5%
